Test results from ChEMBL document CHEMBL1132135, “Potent, orally absorbed glucagon receptor antagonists” (Bioorg Med Chem Lett, 1999).

Experiments:
Glucagon receptor [1] = target: T1, Glucagon receptor (Homo sapiens, UniProt P47871); assay: biochemical; assay type: cell-based, CHO
[2] = target: Mitogen-activated protein kinase 14 (Homo sapiens, UniProt Q16539); assay: Inhibitory activity against p38-alpha kinase
Glucagon receptor [3] = target: T1, Glucagon receptor; assay: Binding affinity towards glucagon receptor determined by reduction in binding of [125I]glucagon to the human glucagon receptor (GGR) expressed on CHO cells in presence of Mg+2; assay type: cell-based
Summary of the method: (§1)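 Radioligand binding to the glucagon receptor was run with 5 mM Mg2+ added, described as a physiological concentration.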

[4] = Selectivity ratio between the binding value of human glucagon receptor (GGR) with Mg+2 and the value of p38 kinase
Glucagon receptor [5] = target: T2, Glucagon receptor (Mus musculus, UniProt Q61606); assay: Binding affinity towards glucagon receptor determined by reduction in binding of [125I]glucagon to the murine glucagon receptor (GGR) expressed on CHO cells in absence of Mg+2; assay type: cell-based
Glucagon receptor [6] = target: T2, Glucagon receptor; assay: (§2) Binding affinity towards glucagon receptor determined by reduction in binding of 125 I-glucagon to the murine glucagon receptor (mGLUR) expressed on CHO cells in presence of Mg+2 at 1 uM; assay type: cell-based
Glucagon receptor [7] = target: T2, Glucagon receptor; assay: (§3) Binding affinity towards glucagon receptor determined by reduction in binding of 125 I-glucagon to the murine glucagon receptor (mGLUR) expressed on CHO cells in presence of Mg+2; assay type: cell-based
Summary of the method: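 Mg2+ added at 5 mM, a physiological level, to the binding medium. IC50 reported in µM, with the number of determinations noted; where no IC50 was reached, percent inhibition is given at a single tested concentration.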

[8] = Inhibition of p38 kinase; details: concentration not given here
[9] = Inhibition of p38 kinase at 1 uM
[10] = target: Glucagon receptor (Mus musculus) (UniProt Q61606); assay: as §3; assay type: cell-based; details: concentration not given here
Summary of the method: as §1

Glucagon receptor [11] = target: T1, Glucagon receptor; assay: Binding affinity towards glucagon receptor determined by reduction in binding of 125 I-glucagon to the human glucagon receptor (hGLUR) expressed on CHO cells in absence of Mg+2 at 2 uM; assay type: cell-based
[12] = Inhibition of p38 kinase at 10 uM
[13] = target: Glucagon receptor (Mus musculus) (UniProt Q61606); assay: as §2; assay type: cell-based
[14] = Inhibition of p38 kinase at 2 uM
[15] = Inhibition of p38 kinase at 40 uM
Glucagon receptor [16] = target: T2, Glucagon receptor; assay: Binding affinity towards glucagon receptor determined by reduction in binding of 125 I-glucagon to the murine glucagon receptor (mGLUR) expressed on CHO cells in presence of Mg+2 at 3 uM
[17] = target: Glucagon receptor (Mus musculus) (UniProt Q61606); assay: Binding affinity towards glucagon receptor determined by reduction in binding of 125 I-glucagon to the murine glucagon receptor (mGLUR) expressed on CHO cells in presence of Mg+2 at 3 uM; assay type: cell-based
[18] = Inhibition of p38 kinase at 5 uM

T1 sequence (P47871 whole entry): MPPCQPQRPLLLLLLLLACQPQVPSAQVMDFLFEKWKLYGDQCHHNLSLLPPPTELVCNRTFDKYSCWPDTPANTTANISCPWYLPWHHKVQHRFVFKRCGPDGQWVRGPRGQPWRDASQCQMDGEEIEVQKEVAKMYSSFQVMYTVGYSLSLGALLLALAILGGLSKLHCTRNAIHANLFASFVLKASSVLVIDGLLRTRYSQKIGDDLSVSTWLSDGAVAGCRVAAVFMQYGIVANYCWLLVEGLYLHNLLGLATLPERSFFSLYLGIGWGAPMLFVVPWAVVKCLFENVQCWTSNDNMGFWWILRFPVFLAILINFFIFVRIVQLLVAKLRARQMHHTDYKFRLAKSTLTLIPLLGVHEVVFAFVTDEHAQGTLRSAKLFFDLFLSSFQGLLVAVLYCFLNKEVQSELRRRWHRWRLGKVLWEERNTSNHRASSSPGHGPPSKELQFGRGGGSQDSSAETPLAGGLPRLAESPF
Chain of Glucagon receptor (Mus musculus) (Q61606 whole entry): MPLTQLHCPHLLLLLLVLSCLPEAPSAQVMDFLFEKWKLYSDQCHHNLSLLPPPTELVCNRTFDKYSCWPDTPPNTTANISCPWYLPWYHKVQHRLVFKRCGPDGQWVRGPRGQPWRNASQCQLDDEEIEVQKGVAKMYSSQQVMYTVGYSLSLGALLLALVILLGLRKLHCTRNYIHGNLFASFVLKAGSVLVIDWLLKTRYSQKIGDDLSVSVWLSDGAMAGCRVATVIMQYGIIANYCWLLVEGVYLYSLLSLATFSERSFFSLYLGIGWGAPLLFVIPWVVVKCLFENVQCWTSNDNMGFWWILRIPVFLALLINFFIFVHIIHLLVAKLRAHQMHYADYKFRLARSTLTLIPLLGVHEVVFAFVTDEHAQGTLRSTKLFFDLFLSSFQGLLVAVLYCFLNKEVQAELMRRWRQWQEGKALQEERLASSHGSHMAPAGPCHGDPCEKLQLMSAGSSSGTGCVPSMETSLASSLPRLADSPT
T2 sequence (Q61606 whole entry): as above
Chain of Mitogen-activated protein kinase 14 (Q16539 whole entry): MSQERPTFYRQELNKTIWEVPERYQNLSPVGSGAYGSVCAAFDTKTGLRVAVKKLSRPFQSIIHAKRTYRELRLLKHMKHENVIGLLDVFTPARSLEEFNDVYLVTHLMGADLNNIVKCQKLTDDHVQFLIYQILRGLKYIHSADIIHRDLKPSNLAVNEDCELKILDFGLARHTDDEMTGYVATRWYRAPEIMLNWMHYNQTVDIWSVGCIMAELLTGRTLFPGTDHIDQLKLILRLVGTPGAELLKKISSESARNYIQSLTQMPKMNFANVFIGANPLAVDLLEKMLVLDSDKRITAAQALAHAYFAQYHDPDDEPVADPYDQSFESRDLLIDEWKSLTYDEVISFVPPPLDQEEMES

| Structure (SMILES) | IC50 (Glucagon receptor [1]) [nM] | IC50 [2] [nM] | IC50 (Glucagon receptor [3]) [nM] | Ratio [4] | IC50 (Glucagon receptor [5]) [nM] | further results |
| --- | --- | --- | --- | --- | --- | --- |
| O=C(O)c1cc(-c2ccc(Cl)cc2)[nH]c1-c1ccncc1 | > 3000 | > 1000 | – | – | – | – |
| Fc1ccc(-c2cc[nH]c2-c2ccncc2)cc1 | > 3000 | 160 | > 3000 | > 18 | – | – |
| Nc1ccc(-c2cc(-c3ccc(F)cc3)c(-c3ccncc3)[nH]2)cc1 | 1400 | 190 | – | – | – | – |
| Fc1ccc(-c2cc(-c3ccc(F)cc3)c(-c3ccncc3)[nH]2)cc1 | 90 | 340 | 350 | 1 | 430 | Inhibition (Glucagon receptor [6]): 7% |
| CCCOc1cccc(OCCC)c1-c1cc(-c2ccc(Cl)cc2)[nH]c1-c1ccncc1 | 40 | – | 290 | – | 670 | IC50 (Glucagon receptor [7]): > 3000 nM; inhibition [8]: 5% |
| CCCCOc1ccccc1-c1cc(-c2ccc(Cl)cc2)[nH]c1-c1ccncc1 | 10 | – | 180 | – | 80 | IC50 (Glucagon receptor [7]): 1200 nM; inhibition [9]: 16% |
| CC(C)COc1ccccc1-c1cc(-c2ccc(Cl)cc2)[nH]c1-c1ccncc1 | 3 | 3760 | 200 | 0.05 | 150 | inhibition [10]: 17% |
| C[S+]([O-])c1ccc(-c2cc(-c3ccncc3)c(-c3ccc(F)cc3)[nH]2)cc1 (stereo not given) | – | 5.3 | – | – | – | inhibition (Glucagon receptor [11]): 31% |
| CCCOc1ccc(Cl)cc1-c1cc(-c2ccc(Cl)cc2)[nH]c1-c1ccncc1 | 6 | – | 170 | – | 50 | IC50 (Glucagon receptor [7]): 1000 nM; inhibition [12]: 31% |
| Fc1ccc(-c2cc(-c3ccccc3)[nH]c2-c2ccncc2)cc1 | 390 | 800 | – | – | 2700 | – |
| Fc1ccc(-c2cc(C3CCCCC3)[nH]c2-c2ccncc2)cc1 | 90 | 180 | 490 | 2.7 | > 1000 | IC50 (Glucagon receptor [7]): > 1000 nM |
| CC(C)c1cc(-c2ccc(Cl)cc2)[nH]c1-c1ccncc1 | 32 | > 10000 | 110 | – | 60 | IC50 (Glucagon receptor [7]): > 3000 nM |
| Fc1ccc(-c2cc(-c3ccc(Cl)cc3Cl)[nH]c2-c2ccncc2)cc1 | 40 | 420 | 950 | 2.2 | 340 | inhibition [13]: 13% |
| CSc1ccc(-c2cc(-c3ccncc3)c(-c3ccc(F)cc3)[nH]2)cc1 | – | 44 | – | – | – | inhibition (Glucagon receptor [11]): 0% |
| O=C(NCc1ccccc1)c1cc(-c2ccc(Cl)cc2)[nH]c1-c1ccncc1 | > 3000 | – | – | – | – | inhibition [9]: 0% |
| C[S+]([O-])c1ccc(-c2nc(-c3ccc(F)cc3)c(-c3ccncc3)[nH]2)cc1 (stereo not given) [SB-203580] | – | – | – | – | – | inhibition (Glucagon receptor [11]): 18%; IC50 [14]: 37 nM |
| Clc1ccc(-c2cc(-c3ccc(Br)cc3)c(-c3ccncc3)[nH]2)cc1 | 140 | 300 | 2300 | 7.6 | – | – |
| O=C(OCc1ccccc1)c1cc(-c2ccc(Cl)cc2)[nH]c1-c1ccncc1 | 60 | – | 1300 | – | 800 | inhibition [13]: 8%; inhibition [15]: 69% |
| CCOC(=O)c1ccc(-c2cc(-c3ccc(F)cc3)c(-c3ccncc3)[nH]2)cc1 | 850 | 260 | – | – | – | – |
| CN1CCC(c2cc(-c3ccc(F)cc3)c(-c3ccncc3)[nH]2)CC1 | – | 20 | – | > 130 | – | inhibition (Glucagon receptor [11]): 7% |
| Clc1ccc(-c2cc(-c3ccc(Cl)cc3)c(-c3ccncc3)[nH]2)cc1 | 190 | 160 | 810 | 5 | 220 | Inhibition (Glucagon receptor [16]): 42% |
| Fc1ccc(-c2cc(-c3ccc(Cl)cc3)[nH]c2-c2ccncc2)cc1 | 80 | 1400 | 800 | 0.57 | 200 | inhibition [13]: 43% |
| N#Cc1ccc(-c2cc(-c3ccc(F)cc3)c(-c3ccncc3)[nH]2)cc1 | 140 | 50 | 4900 | 102 | 230 | inhibition [17]: 42% |
| COc1ccc(-c2cc(-c3ccc(Cl)cc3)[nH]c2-c2ccncc2)cc1 | 100 | 1150 | 1600 | 1.4 | 240 | inhibition [13]: 16% |

| Structure (SMILES) | IC50 (Glucagon receptor [1]) [nM] | IC50 [2] [nM] | IC50 (Glucagon receptor [3]) [nM] | Ratio [4] | IC50 (Glucagon receptor [5]) [nM] | further results |
| --- | --- | --- | --- | --- | --- | --- |
| COc1cccc(-c2cc(-c3ccc(Cl)cc3)[nH]c2-c2ccncc2)c1 | 60 | 420 | 450 | 1.1 | – | – |
| Clc1ccc(-c2cc(C3CCCCC3)c(-c3ccncc3)[nH]2)cc1 | 100 | > 10000 | > 3000 | – | 60 | IC50 (Glucagon receptor [7]): > 3000 nM |
| CC(C)Oc1ccccc1-c1cc(-c2ccc(Cl)cc2)[nH]c1-c1ccncc1 | 30 | 5540 | 910 | 0.16 | 700 | IC50 (Glucagon receptor [7]): > 1000 nM |
| CC(C)(C)c1ccc(-c2cc(-c3ccc(F)cc3)c(-c3ccncc3)[nH]2)cc1 | 850 | > 10000 | – | – | – | – |
| COc1ccccc1-c1cc(-c2ccc(Cl)cc2)[nH]c1-c1ccncc1 | 70 | 2650 | 500 | 0.18 | 400 | inhibition [10]: 6% |
| Fc1ccc(-c2cc(-c3cccc(Cl)c3)[nH]c2-c2ccncc2)cc1 | 40 | 420 | 990 | 2.3 | 460 | inhibition [13]: 28% |
| CCCCCCOc1ccccc1-c1cc(-c2ccc(Cl)cc2)[nH]c1-c1ccncc1 | 40 | 2680 | 500 | 0.18 | 340 | inhibition [13]: 22% |
| CCOC(=O)c1cc(-c2ccc(Cl)cc2)[nH]c1-c1ccncc1 | 90 | > 1000 | 400 | – | 500 | IC50 (Glucagon receptor [7]): > 3000 nM |
| CCCOc1cc(Br)ccc1-c1cc(-c2ccc(Cl)cc2)[nH]c1-c1ccncc1 | 4 | – | 130 | – | 49 | IC50 (Glucagon receptor [7]): 830 nM |
| Cc1cc(-c2ccc(F)cc2)c(-c2ccncc2)[nH]1 | > 3000 | 320 | – | > 9 | – | – |
| Clc1ccc(-c2ccc(-c3ccncc3)[nH]2)cc1 | 140 | > 10000 | > 3000 | – | 700 | IC50 (Glucagon receptor [7]): > 3000 nM |
| O=[N+]([O-])c1ccc(-c2cc(-c3ccc(F)cc3)c(-c3ccncc3)[nH]2)cc1 | 360 | 50 | – | – | – | – |
| CCOc1ccccc1-c1cc(-c2ccc(Cl)cc2)[nH]c1-c1ccncc1 | 40 | 14200 | 500 | 0.03 | 340 | inhibition [10]: 22% |
| C=CCOc1ccccc1-c1cc(-c2ccc(Cl)cc2)[nH]c1-c1ccncc1 | 17 | 4740 | 260 | 0.05 | 270 | inhibition [17]: 50% |
| Cc1ccc(-c2cc(-c3ccc(F)cc3)c(-c3ccncc3)[nH]2)cc1 | 250 | 1690 | 2200 | 1.3 | – | – |
| CCCNc1ccccc1-c1cc(-c2ccc(Cl)cc2)[nH]c1-c1ccncc1 | 20 | – | 270 | – | 440 | IC50 (Glucagon receptor [7]): > 3000 nM; inhibition [18]: 52% |
| Clc1ccc(-c2cc(-c3ccccc3Br)c(-c3ccncc3)[nH]2)cc1 | 26 | 1000 | 2300 | 2.3 | – | – |
| O=C(O)c1ccc(-c2cc(-c3ccc(F)cc3)c(-c3ccncc3)[nH]2)cc1 | > 3000 | 90 | – | – | – | – |
| C[S+]([O-])c1ccc(-c2cc(-c3ccc(F)cc3)c(-c3ccncc3)[nH]2)cc1 (stereo not given) | 1100 | 670 | – | – | – | – |
| COc1ccc(-c2cc(-c3ccc(F)cc3)c(-c3ccncc3)[nH]2)cc1 | 590 | 2800 | – | – | – | – |
| Clc1ccc(-c2cc(-c3ccccc3)c(-c3ccncc3)[nH]2)cc1 | 60 | 210 | 380 | 1.8 | – | – |
| CSc1ccc(-c2cc(-c3ccc(F)cc3)c(-c3ccncc3)[nH]2)cc1 | 290 | 1230 | – | – | – | – |
| CCCOc1ccccc1-c1cc(-c2ccc(Cl)cc2)[nH]c1-c1ccncc1 | 8 | 2840 | 140 | 0.05 | 30 | IC50 (Glucagon receptor [7]): 700 nM |
| CCc1ccc(-c2cc(-c3ccc(F)cc3)c(-c3ccncc3)[nH]2)cc1 | 370 | 1360 | – | – | – | – |
